This is a sample that favours compounds with a hit; in the whole collection about 1.4% have one here.
HNF4A DNA FP: change in binding of human HNF4A to DNA, primary screen, biochemical, fluorescence polarization, FITC-DNA; hit rate 0.3% among 360,000; activity change, % at 10 µM; 1 h; AID 1224865, 2016; in the data active = activity change above about 30%, passing the limit was not always enough
Target sequence (P41235 whole entry, looked up): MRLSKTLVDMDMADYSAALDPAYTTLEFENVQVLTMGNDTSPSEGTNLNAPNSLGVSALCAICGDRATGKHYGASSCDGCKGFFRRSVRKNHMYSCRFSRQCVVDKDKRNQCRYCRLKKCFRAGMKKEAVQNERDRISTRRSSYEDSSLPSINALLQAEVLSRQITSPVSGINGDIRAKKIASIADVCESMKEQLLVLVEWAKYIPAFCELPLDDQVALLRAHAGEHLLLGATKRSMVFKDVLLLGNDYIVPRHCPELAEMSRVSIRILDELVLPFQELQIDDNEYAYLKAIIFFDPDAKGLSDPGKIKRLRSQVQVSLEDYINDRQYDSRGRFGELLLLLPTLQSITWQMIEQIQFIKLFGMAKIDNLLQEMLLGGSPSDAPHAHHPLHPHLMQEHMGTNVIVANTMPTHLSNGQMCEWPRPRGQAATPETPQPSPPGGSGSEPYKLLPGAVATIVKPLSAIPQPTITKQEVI
IDE act: human IDE activators in live cells, primary screen, fluorescence polarization, HEK cells, FAbeta-B substrate; Insulin-degrading enzyme (Homo sapiens), P14735; FAbeta-B cleavage; 0% vehicle, 100% cell-free pure enzyme wells; activation, % at 5.96 µM; hit rate 0.073% among 340,000;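 active = activation above the mean of all tested compounds plus 3 SD, set per screening campaign, cut at about 17% in these data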
IDE inh: human IDE inhibitors in live cells, primary screen, fluorescence polarization, HEK cells, FAbetaB substrate; AID 434962, 2010; inhibition, % at 5.59 µM; hit rate 0.41% among 320,000; Insulin-degrading enzyme (Homo sapiens), P14735; FAbetaB cleavage;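 active = percent inhibition above the average of all tested compounds plus 3 SD, set per screening campaign, cut at about 16% in these data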;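 also: IDE supplied by intact live HEK cells; FP after avidin binding of uncleaved biotin substrate so inhibition keeps polarization high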
TPT1 inhibitor: Candida albicans TPT1 enzyme inhibitors, primary screen, biochemical, fluorescence polarization. inhibition, % at 5 µM. hit rate 0.81% among 300,000. recombinant caTPT1, FP RNA substrate dephosphorylation;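 active = inhibition above the mean of all tested compounds plus 3 SD, set per screening campaign, cut at about 24% in these data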
CSN inh: inhibitors of CSN-mediated cullin deneddylation, primary screen, biochemical, fluorescence polarization, uHTS. AID 651999, 2013. inhibition, % at 12.5 µM. hit rate 0.38% among 360,000. COP9 signalosome complex subunit 5 (Homo sapiens), Q92905. Purified CSN, SCF-Nedd8-OG deneddylation;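 active = pattern-corrected inhibition above about 35%, with an unprinted fluorescence ratio check between 0.5 and 1.5, limit read from the data, passing the limit was not always enough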
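Assay system: Purified human Csn5 enzyme expressed in HEK293T cells | Amount: Enzyme 0.24 nM | Measured by: Fluorescence polarization readout | Medium: Tris/NaCl/DTT buffer, pH 7.5 | Compound dosing: One concentration, 12.5 µM, 0.25% DMSO | Times: 90 min incubation of compound, enzyme and substrate at room temperature | Control set: no-enzyme wells high, enzyme-with-substrate wells low | Read-out: % inhibition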
caTPT1 confirm: Candida albicans TPT1 inhibitors, confirmation, biochemical, fluorescence polarization, triplicate; hit rate 74% among 2,400; shares compounds with TPT1 inhibitor; recombinant caTPT1, RNase T1 coupled; inhibition, % at 5 µM;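 active = inhibition above the primary screen limit, the mean inhibition of all tested compounds plus 3 SD, cut at about 25% in these data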
RNase T1 counter: RNase T1 inhibitors, counter-screen for TPT1 inhibitor project, biochemical, fluorescence polarization; shares compounds with TPT1 inhibitor; AID 2153, 2009; inhibition, % at 5 µM; RNase T1 cleavage, 1536-well; hit rate 83% among 2,400;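 active = inhibition above the solvent-only control well mean plus 3 SD, limit set per screening run, cut at about 23% in these data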;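 also: inhibitors block cleavage so intact labeled substrate keeps polarization high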
Target sequence (P00651 whole entry, looked up): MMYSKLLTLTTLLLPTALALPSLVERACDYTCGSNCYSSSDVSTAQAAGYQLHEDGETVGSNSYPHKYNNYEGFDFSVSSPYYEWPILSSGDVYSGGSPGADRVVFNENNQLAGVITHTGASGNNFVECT
Of the large screens only hits and unclear results are named; the others gave an inactive call (follow-up assays come after a bar, where shown).

COc1ccc(C)cc1Nc1n[n+](-c2ccccc2)c(-c2ccc(N(C)C)cc2)s1	HNF4A DNA FP 68, TPT1 inhibitor 51 | caTPT1 confirm 90 | RNase T1 counter 99
COc1cccc(-c2nc(C(=O)NCC3CCCO3)cc3c2[nH]c2ccccc23)c1 (stereo not drawn)	none
O=[N+]([O-])c1ccc(N/N=C\c2cccn2-c2ccccc2)nc1	TPT1 inhibitor 88 | caTPT1 confirm 78 | RNase T1 counter 90
CCc1ccc(N=C2NC(=O)/C(=C/c3cc(OC)c(O)c(OC)c3)S2)cc1	none (no result: IDE inh, TPT1 inhibitor)
O=C(/C=C/c1cn(CC(O)CN2CCCCC2)c2ccccc12)c1cccs1 (stereo not drawn)	TPT1 inhibitor 64 | caTPT1 confirm 65 | RNase T1 counter 72
COc1cc([N+](=O)[O-])ccc1NC(=O)CN(C)C	TPT1 inhibitor 26 | caTPT1 confirm inactive | RNase T1 counter inactive
CCc1ccc(-c2nnn(CC(=O)N(C3CCCC3)C3CCS(=O)(=O)C3)n2)cc1 (stereo not drawn)	none (no result: TPT1 inhibitor)
COc1cccc2[nH]c3c(N4CCc5ccccc5C4)ncnc3c12	none (no result: HNF4A DNA FP, IDE act, CSN inh)
CCNc1ccc(Br)cc(C(=O)/C=C/c2ccccc2Cl)c1=O	TPT1 inhibitor 53 | caTPT1 confirm 88 | RNase T1 counter 94
Cc1cc(N/N=C/c2ccc([N+](=O)[O-])o2)nc2ccccc12	TPT1 inhibitor 49 | caTPT1 confirm 50 | RNase T1 counter 64
O=C(NCCS(=O)(=O)N1CCN(c2ccccc2)CC1)C12CC3CC(CC(C3)C1)C2	none (no result: IDE act, IDE inh, TPT1 inhibitor)
O=C(Nc1ccc2oc(-c3ccncc3)nc2c1)c1ccc(F)cc1	none
O=C(O)c1ccc(N/N=C/C2=C(N3CCOCC3)C(=C\c3ccccc3)/CC2)cc1	HNF4A DNA FP 35, TPT1 inhibitor 101 | caTPT1 confirm 119 | RNase T1 counter 124
CCOC(=O)C1=C(COC(=O)C2CC(=O)N(c3ccccc3F)C2)NC(=O)NC1C (stereo not drawn)	none (no result: TPT1 inhibitor)
N#C/C(=C\c1ccc([N+](=O)[O-])o1)C(=O)Nc1ccc(F)cc1	TPT1 inhibitor 39 | caTPT1 confirm 42 | RNase T1 counter 55
CC(C)(C)CC(=O)Nc1nn[nH]n1	TPT1 inhibitor 27 | caTPT1 confirm inactive | RNase T1 counter inactive
CCOc1ccc(S(=O)(=O)Nc2ccc(C(=O)NCC(C)(C)N3CCOCC3)cc2)cc1	none
CCCCn1c(-c2csc(C(C)C)c2)n[nH]c1=S	TPT1 inhibitor 61 | caTPT1 confirm inactive | RNase T1 counter inactive
CNc1nc(-c2c[nH]c3ccccc23)cs1	none
COc1ccc(N/C(C)=C/C(=S)Nc2ccccc2)cc1	TPT1 inhibitor 125 | caTPT1 confirm inactive | RNase T1 counter inactive
O=[N+]([O-])c1ccc(/C=N/Nc2ccnc3cc(Cl)ccc23)o1	TPT1 inhibitor 68 | caTPT1 confirm 62 | RNase T1 counter 78
O=S(=O)(NCCc1ccc2c(c1)OCCO2)c1cccs1	TPT1 inhibitor 26 | caTPT1 confirm inactive | RNase T1 counter 27
CN1C(=O)[C@@](O)(c2cn(C)c3ccccc23)c2cc(Br)ccc21	none (no result: IDE act, IDE inh, TPT1 inhibitor)
CCOC(=O)c1sc(N)c(C#N)c1COC(=O)CNC(=O)c1ccccc1	HNF4A DNA FP 74, TPT1 inhibitor 79, CSN inh 41 | caTPT1 confirm 92 | RNase T1 counter 100
COc1ccc(OC)c(CC(=O)Nc2ccc3c(c2)c(=O)n(C)n3Cc2cccc(C(F)(F)F)c2)c1	none (no result: IDE act, IDE inh, TPT1 inhibitor)
CCn1c(C)cc(/C=C2/SC(=S)NC2=O)c1C	TPT1 inhibitor 98 | caTPT1 confirm 105 | RNase T1 counter 119
CCNc1ccccc(C(=O)/C=C/c2ccc3c(c2)OCO3)c1=O	TPT1 inhibitor 26 | caTPT1 confirm inactive | RNase T1 counter inactive
Cc1ccc(/C=C2/NC(=O)N(Cc3ccccc3F)C2=O)s1	TPT1 inhibitor 69, CSN inh 41 | caTPT1 confirm 86 | RNase T1 counter 86
COc1ccc(C(=O)/C=C/c2cn(CC(O)CN3CCN(C)CC3)c3ccccc23)cc1OC (stereo not drawn)	HNF4A DNA FP 48, TPT1 inhibitor 50, CSN inh 55 | caTPT1 confirm 61 | RNase T1 counter 72
Cc1cc(/C=C2\SC(=S)NC2=O)c(C)[nH]1	HNF4A DNA FP 57, TPT1 inhibitor 131 | caTPT1 confirm 97 | RNase T1 counter 108
O=C(NCCn1cccn1)C1CCC(=O)N(CCc2ccc(Cl)cc2)C1 (stereo not drawn)	none
COC(=O)c1c(SCC(=O)NC2CCCCC2)[nH]c2ccccc2c1=O	TPT1 inhibitor 25 | caTPT1 confirm inactive | RNase T1 counter 30
COc1ccc(-n2nc3c(N4CCC(C(=O)NCCc5ccccc5C)CC4)nnc(C)c3c2C)cc1	none
CN1C=CC=C/C1=C1/N=C(c2ccccc2)OC1=O	none
CCn1c(SCCC(=O)O)nnc1-c1cccnc1	none
Cc1ccccc1N=Cc1cc2c(cc1O)OC(N)=C(C#N)C2c1ccccc1 (stereo not drawn)	TPT1 inhibitor 53 | caTPT1 confirm 73 | RNase T1 counter 82
NNc1nc(-c2ccccc2Cl)nc2ccccc12	TPT1 inhibitor 31 | caTPT1 confirm inactive | RNase T1 counter 33
C=CCN=C1S/C(=C\c2ccc(N(C)C)cc2)C(=O)N1CC=C	HNF4A DNA FP 36, TPT1 inhibitor 44 | caTPT1 confirm 50 | RNase T1 counter 63
CNc1ccc(Br)cc(C(=O)/C=C/c2cccc(OC)c2OC)c1=O	TPT1 inhibitor 41 | caTPT1 confirm 65 | RNase T1 counter 76
O=C(NCCc1ccccc1)c1cnc2sccn2c1=O	TPT1 inhibitor 33 | caTPT1 confirm inactive | RNase T1 counter inactive
CCOc1ccc(Nc2cc(C)nc3c(C)cccc23)cc1	none
CCC(C)Nc1nc(-c2c[nH]c3ccccc23)cs1 (stereo not drawn)	TPT1 inhibitor 25 | caTPT1 confirm inactive | RNase T1 counter 33
O=[N+]([O-])c1cccc(C=NNc2ccccc2)c1	none (no result: IDE inh, TPT1 inhibitor)
CCC(C)(C(=O)NC1CCCCC1)N(C(=O)Cc1cccs1)c1ccccc1 (stereo not drawn)	TPT1 inhibitor 68 | caTPT1 confirm inactive | RNase T1 counter inactive
Cc1sc(-n2c(C)cc(/C=C3\SC(=S)NC3=O)c2C)c(C#N)c1C	HNF4A DNA FP 67, TPT1 inhibitor 45 | caTPT1 confirm 60 | RNase T1 counter 75
